Data on two compounds can be found in ChEMBL document CHEMBL1124995, “Synthesis and pharmacology of the enantiomers of cis-7-hydroxy-3-methyl-2-(dipropylamino)tetralin” (J Med Chem, 1990).

For assay [1], the system named is Rattus norvegicus. Put plainly: Effect of locomotor activity in reserpine pretreated rats at the dose of 25.0uM/Kg, sc ip after count of 30 minute. In kind it is functional. Put shortly: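 Reserpine 5 mg/kg sc given 18 h before; test drug sc immediately before session; haloperidol 0.3 mg/kg sc injected 30 min before test drug. Photocell motility boxes, accumulated counts over 30 min, with gross behaviour observed through mirror; mean ± SEM, n = 3-4; Anova with Fischer's test versus saline controls. Injection volume 5 mL/kg, near-neutral pH.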

In assay [2] the target is T1, D(2) dopamine receptor (Bos taurus, UniProt P20288). The assay can be described thus: Binding affinity of [3H]NPA to striatal Dopamine receptor D2. Put shortly: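 Calf striatal membranes (homogenised in Tris salt buffer pH 7.4, preincubated 30 min at 35 °C, washed), 1.5–2 mg/tube. Competition with [3H]NPA (100 μL of 5 nM added to 1 mL) in 50 mM Tris-HCl, 1 mM EDTA, 4 mM MgCl2, 0.01% ascorbic acid, pH 7.2. Incubated 45 min at 25 °C. Nonspecific binding with 1 μM (+)-butaclamol. Filtration, scintillation counting; pIC50 as mean ± SEM.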

Assay [3] addresses T1, D(2) dopamine receptor. The assay can be described thus: Binding affinity of [3H]spiroperidol to striatal Dopamine receptor D2 binding sites. Put shortly:
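Calf striatal membranes, 1.5–2 mg/tube. Competition with [3H]spiroperidol (100 μL of 10 nM added to 1 mL) in Tris-HCl buffer with EDTA, NaCl, KCl, CaCl2, MgCl2, pH 7.2, run in triplicate. Incubated 40 min at 37 °C. Nonspecific binding with 1 μM (+)-butaclamol. GF/B filtration, scintillation counting; pIC50 as mean ± SEM.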

Assay [4] deals with Rattus norvegicus. The assay can be described thus: Effect of locomotor activity in reserpine pretreated rats at the dose of 50.0uM/Kg, sc ip after count of 30 minute. Type of assay: functional. Put shortly:
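Rats given reserpine 5 mg/kg sc 18 h beforehand, then test drug sc immediately before the session. Photocell motility counts accumulated over 30 min, mean ± SEM, n = 3-4. In one arm haloperidol 0.3 mg/kg sc was given 30 min before drug. ANOVA with Fisher's test against controls.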

Assay [5] deals with Rattus norvegicus. Put plainly: In vivo effect of 5-HTP accumulation in nonpretreated rat cortex at the dose of 50 umol/kg, sc. In kind it is functional. In outline:
(§1)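 Untreated rats given test drug 50 μmol/kg sc 65 min before death, and NSD 1015 (decarboxylase inhibitor) 100 mg/kg ip 30 min before death. DOPA and 5-HTP in limbic, striatal and cortical regions measured by HPLC with electrochemical detection. Values are % of saline controls, mean ± SEM, n = 4. ANOVA with Fisher's test.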

Assay [6] has as its system Rattus norvegicus. The assay can be described thus: In vivo effect of 5-HTP accumulation in nonpretreated rat limbic system at the dose of 50 umol/kg, sc. Type of assay: functional. In outline:
as §1

Assay [7] deals with Rattus norvegicus. Put plainly: In vivo effect of 5-HTP accumulation in nonpretreated rat striatum at the dose of 50 umol/kg, sc. In kind it is functional. Put shortly:
as §1

The test system of assay [8] is Rattus norvegicus. Put plainly: In vivo effect of DOPA accumulation in nonpretreated rat cortex at the dose of 50 umol/kg, sc ip. In kind it is functional. In outline: as §1
Assay [9] relates to Rattus norvegicus. The assay can be described thus: In vivo effect of DOPA accumulation in nonpretreated rat limbic system at the dose of 50 umol/kg, sc ip. Type of assay: functional. In outline: as §1
The test system of assay [10] is Rattus norvegicus. The assay can be described thus: Effect of locomotor activity in nonpretreated rats at the dose of 50.0uM/Kg, sc. Type of assay: functional. Put shortly:
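Untreated rats given test drug sc 5 min before the session. Photocell motility boxes recorded accumulated counts over 30 min, with gross behaviour observed. Activity expressed as % of saline controls, mean ± SEM. ANOVA with Fisher's test.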

In assay [11] the test system is Rattus norvegicus. The assay can be described thus: In vivo effect of DOPA accumulation in nonpretreated rat striatum at the dose of 50 umol/kg, sc ip. In kind it is functional. Put shortly:
as §1

T1 sequence (P20288 whole entry): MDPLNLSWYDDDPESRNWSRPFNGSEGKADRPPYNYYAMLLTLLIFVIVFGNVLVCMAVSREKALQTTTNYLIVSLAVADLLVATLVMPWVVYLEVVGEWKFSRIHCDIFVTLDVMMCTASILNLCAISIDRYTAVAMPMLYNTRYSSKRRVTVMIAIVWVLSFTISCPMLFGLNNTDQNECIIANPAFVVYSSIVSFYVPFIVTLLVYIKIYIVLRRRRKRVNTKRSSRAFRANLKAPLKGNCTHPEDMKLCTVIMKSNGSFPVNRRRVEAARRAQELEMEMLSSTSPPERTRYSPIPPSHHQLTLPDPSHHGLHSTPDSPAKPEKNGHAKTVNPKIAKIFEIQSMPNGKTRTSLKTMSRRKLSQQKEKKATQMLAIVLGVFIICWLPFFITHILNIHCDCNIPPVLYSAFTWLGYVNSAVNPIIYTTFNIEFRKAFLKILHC

Take `O=C(CCCN1CCC(O)(c2ccc(Cl)cc2)CC1)c1ccc(F)cc1` [HALOPERIDOL]: in [1], the Activity was 573 counts/30 min.
Take `CCCN(CCC)[C@@H]1Cc2cc(O)ccc2C[C@H]1C` (racemic): the results for the IC50 in assay [2] and in [3] were 1.02 µM and 26.9 µM, respectively. Moreover, the Activity worked out at 331 µM/kg in [4] and 147 µM/kg in assay [10]. For the same compound, the Control is recorded as 147% in assay [5]; 136% in assay [6]; 117% in assay [7]; 217% in [8]; 146% in assay [9]; 247% in [11].

As usually defined, the IC50 is the midpoint of a concentration-inhibition curve. Higher therefore signals weaker potency in that assay.
